Test results: paper PMC3457786 (Journal of chromatography. B, Analytical technologies in …, 2012)
“Also recorded” adds a separate entry of the source. Like-named read-outs stand apart in the source and are kept apart here.

Columns and labels:
Caco-2 monolayers [1] = experiment: Lucifer yellow; type: in vitro ADME, human; conditions: either direction, at the ends of the experiments
[2] = tested on: labile iron pool (LIP) in THP-1 cells; experiment: Calcein-based iron chelation assay; type: cell-based, human; conditions: iron-loaded THP-1 cells, 10 µM chelator, SIH as positive control
Summary of the method: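 THP-1 cells were loaded with ferric sulfate at 25 µM for 1 h (figure legend: iron(II) sulfate at 10 µM for 3 h, 37°C). They then took calcein-AM at 0.2 µM for 10 min at 37°C, were washed and resuspended in PBS. Chelator (10 µM) or SIH (30 µM) was added. Fluorescence (ex 465/em 510 nm) was read immediately in repeated 2-min cycles at 37°C, expressed as (F−Fi)/Fi, with Fi = fluorescence at time 0.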

Caco-2 cells [3] = experiment: Cytotoxicity assay; type: cell-based; conditions: concentrations up to 500 µM, 24 h
HIV-1 = conditions: ref [14], cited from earlier work
Caco-2 monolayers [4] = experiment: Drug transport; type: in vitro ADME, human; conditions: for Papp (× 10^−5) (cm/s) AP-to-BL / Papp (× 10^−5) (cm/s) BL-to-AP: 37°C, 30-120 min, mean ± SD (n=3)
[5] = Stability and isomer conversion of chelator solutions by HPLC; type: physicochemical; conditions: resolved by HPLC
Summary of the method: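 Solutions diluted in HBSS from 100 mM DMSO stocks, sonicated and warmed to 37°C. Stored at 4°C for one week with freeze-thaw, or 4 h at room temperature or 40°C. 50 µM solutions with a 10 µM thiosemicarbazone internal standard injected fresh and after 24 h at 4°C. Reversed-phase F5 column, 40°C, 1 mL/min, 2 mM ammonium acetate/10 mM EDTA–acetonitrile 50:50, pH 5.8, UV 318 nm.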

[6] = ref [30]; cited from earlier work
Caco-2 cells [7] = conditions: Caco-2 cells in vitro; ref [34]; cited from earlier work
Cytotoxicity assay = type: cell-based; conditions: human
lung cancer xenografts = conditions: mice, oral route; ref (35); cited from earlier work
[8] = 100 µM chelator, Caco-2 monolayers
[9] = 300 µM chelator, Caco-2 monolayers

## lucifer yellow [LY]
Caco-2 monolayers [1]
  LY recovered from the receiver chambers: Less than 2%

## C=CCNC(=S)NN=C(c1ccccc1)c1ccccn1 [Bp4aT, 2-benzoylpyridine 4-allyl-3-thiosemicarbazone]
[2]
  Intracellular iron chelation (calcein de-quenching): slightly more effective intracellular iron chelators than SIH; also recorded: greater chelation efficacy than Bp4eT
Caco-2 cells [3]
  Effect on Caco-2 cell growth / cytotoxicity: little effect; also recorded: no apparent cytotoxicity
HIV-1; [15]
  IC50, inhibition of HIV-1 replication: nanomolar concentrations
Caco-2 monolayers [4]; 100 µM chelator
  Rnet, ratio of Papp (BL-to-AP) to Papp (AP-to-BL): 0.77
Caco-2 monolayers [4]; [8]
  Papp (× 10^−5) (cm/s) AP-to-BL: 1.670 ± 0.016 × 10^−5 cm/s
  Papp (× 10^−5) (cm/s) BL-to-AP: 1.292 ± 0.282 × 10^−5 cm/s
Caco-2 monolayers [4]; 300 µM chelator
  Rnet, ratio of Papp (BL-to-AP) to Papp (AP-to-BL): 0.92
Caco-2 monolayers [4]; [9]
  Papp (× 10^−5) (cm/s) AP-to-BL: 2.756 ± 0.261 × 10^−5 cm/s
  Papp (× 10^−5) (cm/s) BL-to-AP: 2.534 ± 0.454 × 10^−5 cm/s
Caco-2 monolayers [4]; relative to Bp4eT, Caco-2 monolayers
  Transport of Bp4aT faster than that of Bp4eT: approximately 1.5 fold
[5]
  E/Z isomer formation in aqueous solution: formed inter-convertible Z and E isomers

## CC(=O)N(O)CCCCCNC(=O)CCC(=O)N(O)CCCCCNC(=O)CCC(=O)N(O)CCCCCN [DFO, desferrioxamine]
[6]
  Absorption through the gastrointestinal tract: very poor absorption

## CCNC(=S)NN=C(c1ccccc1)c1ccccn1 [Bp4eT, 2-benzoylpyridine 4-ethyl-3-thiosemicarbazone]
[2]
  Intracellular iron chelation (calcein de-quenching): slightly more effective intracellular iron chelators than SIH
HIV-1; [15]
  IC50, inhibition of HIV-1 replication: nanomolar concentrations
Caco-2 monolayers [4]; 100 µM chelator
  Rnet, ratio of Papp (BL-to-AP) to Papp (AP-to-BL): 1.10
Caco-2 monolayers [4]; [8]
  Papp (× 10^−5) (cm/s) AP-to-BL: 0.809 ± 0.119 × 10^−5 cm/s
  Papp (× 10^−5) (cm/s) BL-to-AP: 0.889 ± 0.196 × 10^−5 cm/s
Caco-2 monolayers [4]; 300 µM chelator
  Rnet, ratio of Papp (BL-to-AP) to Papp (AP-to-BL): 0.89
Caco-2 monolayers [4]; [9]
  Papp (× 10^−5) (cm/s) AP-to-BL: 1.819 ± 0.302 × 10^−5 cm/s
  Papp (× 10^−5) (cm/s) BL-to-AP: 1.627 ± 0.107 × 10^−5 cm/s
[5]
  E/Z isomer formation in aqueous solution: formed inter-convertible Z and E isomers

## O=C(O)c1ccc(-n2nc(-c3ccccc3O)nc2-c2ccccc2O)cc1 [ICL670, 4-[3,5-bis-(hydroxyphenyl)-1,2,4-triazol-1-yl]-benzoic acid, reference compound]
HIV-1; [15]
  IC50, inhibition of HIV-1 replication: high micromolar concentrations
HIV-1
  IC50, inhibition of HIV-1 replication: high micromolar range
Caco-2 cells [7]
  Papp value: 1.66 ± 0.13 × 10^−5 cm/s

## NC(=S)NN=C(c1ccccc1)c1ccccn1 [BpT, 2-benzoylpyridine thiosemicarbazone]
Cytotoxicity assay
  viability at 24 h, 500 µM: ~70%

## CN(C)C(=S)NN=C(c1ccccc1)c1ccccn1 [Bp44mT, 2-benzoylpyridine-4,4-dimethyl-3-thiosemicarbazone]
Lung cancer xenografts
  Efficacy against lung cancer xenografts: marked efficacy
